APJ agonist: agonists of human apelin receptor APJ, primary screen, CHO-K1 cells, PathHunter beta-arrestin, luminescence | activation, % at 20 µM | 330,000 compounds, 0.11% hits | AID 2520, 2010 | P35414 | 0% DMSO wells, 100% apelin;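 active = activation more than six SD over the plate average, tested at 20 µM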
Target sequence (P35414 whole entry, looked up): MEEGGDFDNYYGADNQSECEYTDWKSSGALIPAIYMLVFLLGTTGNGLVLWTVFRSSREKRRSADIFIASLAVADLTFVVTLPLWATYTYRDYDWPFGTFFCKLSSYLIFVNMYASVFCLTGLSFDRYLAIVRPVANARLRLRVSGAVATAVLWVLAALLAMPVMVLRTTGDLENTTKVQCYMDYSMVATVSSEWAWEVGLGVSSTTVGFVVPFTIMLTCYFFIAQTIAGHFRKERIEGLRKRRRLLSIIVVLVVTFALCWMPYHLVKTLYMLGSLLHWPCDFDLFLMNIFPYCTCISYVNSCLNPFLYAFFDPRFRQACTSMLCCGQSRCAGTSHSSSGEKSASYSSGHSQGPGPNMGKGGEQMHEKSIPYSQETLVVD
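Test system: CHO-K1 APJ beta-arrestin complementation cell line. Amount: cell density 1000 per well. Controls: DMSO negative, 10 nM Apelin-13 positive. Signal: luminescent beta-gal fragment complementation, chemiluminescent substrate. Read-out basis: agonist-driven arrestin binding to APJ. Timing: compound stimulation 90 min at 25 °C, detection 60 min.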
m5-HT2A agonist: mouse Htr2a agonists via beta-arrestin recruitment, primary screen, cell-based, luminescence; 5-hydroxytryptamine receptor 2A (Mus musculus), P35363; AID 624169, 2012; CHO-K1 mHTR2A beta-arrestin complementation; percent of 30 µM serotonin response; activation, % at 7.6 µM; 360,000 compounds, 0.66% hits;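 active = activation above a run cutoff, the mean activation of all tested compounds plus 3 SD, cut at about 14% in these data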
APJ antag: antagonists of human apelin receptor APJ, primary screen, CHO-K1 cells, beta-arrestin complementation, luminescence | P35414 | inhibition, % at 20 µM | 330,000 compounds, 0.32% hits | AID 2521, 2010;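 active = inhibition above about 40% at 20 µM, limit read from the data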;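 note: cells challenged with 10 nM apelin-13 agonist together with compound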
CXCR6 inh: CXCR6 receptor inhibitors, primary screen, cell-based, beta-arrestin, luminescence, CHO-K1 PathHunter, 1536-well. inhibition, % at 20 µM. 360,000 compounds, 0.36% hits. AID 602244, 2012; in the data active = inhibition above about 34%, passing the limit was not always enough;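 note: antagonist mode with CXCL16 agonist at 10 nM final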
Target sequence (O00574 whole entry, looked up): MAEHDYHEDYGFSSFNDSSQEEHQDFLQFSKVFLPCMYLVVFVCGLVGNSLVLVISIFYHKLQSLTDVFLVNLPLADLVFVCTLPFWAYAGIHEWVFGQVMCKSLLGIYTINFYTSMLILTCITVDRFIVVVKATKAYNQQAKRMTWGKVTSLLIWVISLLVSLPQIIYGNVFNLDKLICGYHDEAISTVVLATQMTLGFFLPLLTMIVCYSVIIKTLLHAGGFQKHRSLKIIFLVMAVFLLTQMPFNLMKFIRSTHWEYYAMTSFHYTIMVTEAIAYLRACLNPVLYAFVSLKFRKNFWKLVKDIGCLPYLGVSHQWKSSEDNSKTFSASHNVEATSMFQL
CCR6 antagonist: CCR6 receptor antagonists, primary screen, cell-based, CHO-K1, luminescence, beta-arrestin, uHTS; C-C chemokine receptor type 6 (Homo sapiens), P51684; AID 493098, 2011; CHO-K1 CCR6 PathHunter beta-arrestin, CCL20-stimulated; 340,000 compounds, 0.49% hits; inhibition, % at 20 µM;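 active = compounds whose inhibition of the agonist-driven luminescence signal at 20 µM reaches about 50%, limit read from the data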;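 note: cells stimulated with CCL20 at 14 nM final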
EBI2 block: EBI2 receptor antagonists, beta-arrestin recruitment, primary screen, cell-based, luminescence, 7a,25-OHC stimulation, uHTS; G-protein coupled receptor 183 (Homo sapiens), P32249; 7a,25-OHC stimulated; inhibition, % at 5 µM; 360,000 compounds, 0.81% hits; in the data active = inhibition above about 38%;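 note: enzyme fragment complementation signal reports receptor beta-arrestin coupling in cells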
CXCR6 confirm: CXCR6 receptor antagonists, confirmation, cell-based, single concentration, beta-arrestin, luminescence | shares compounds with CXCR6 inh | 700 compounds, 65% hits | CHO-K1 CXCR6 PathHunter beta-arrestin | inhibition, % at 20 µM;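 active = mean inhibition over four retests above 40%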;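 note: receptor stimulated with 10 nM CXCL16 agonist; beta-galactosidase fragment complementation upon beta-arrestin recruitment to receptor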
MOR ag counter: OPRM1 agonists via beta-arrestin recruitment, confirmation, counter-screen for mouse HTR2A agonist project, cell-based, luminescence, single concentration; shares compounds with m5-HT2A agonist; U2OS OPRM1 beta-arrestin PathHunter; DMSO 0%, DAMGO 9.3 µM 100%; activation, % at 9.3 µM; 2,300 compounds, 5.3% hits; AID 624380, 2012;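 active = mean activation above the mean of DMSO-only wells plus 3 SD, cut at about 0.5% in these data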
HTR2A ag conf: mouse HTR2A agonists, beta-arrestin recruitment, confirmation, cell-based, luminescence, CHO-K1 PathHunter, triplicate; shares compounds with m5-HT2A agonist; DMSO 0%, 30 µM serotonin 100%; activation, % at 7.6 µM; 2,300 compounds, 19% hits; AID 624381, 2012;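 active = mean activation across triplicates above the hit threshold derived in the original primary screen, cut at about 15% in these data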
Each line names hits and unclear results; the compound was inactive in the other large screens (follow-up assays come after a bar, where shown). Only some compounds are listed: those with a hit (about 2.1% of all), similar ones and a draw of the others.

Cc1c(N=Nc2c(O)[nH]c(=S)[nH]c2=O)c(=O)n(-c2ccccc2)n1C	CXCR6 inh 52 | CXCR6 confirm 52
CC(=O)C1C(N2CC2)CC2C3CC=C4CC(O)CCC4(C)C3CCC21C (stereo not drawn)	m5-HT2A agonist 33 (no result: APJ agonist, APJ antag) | MOR ag counter inactive | HTR2A ag conf inactive
Nc1cc(N2CCNCC2)ccc1[N+](=O)[O-]	m5-HT2A agonist 42 | MOR ag counter inactive | HTR2A ag conf 28
CNc1cc(N2CCNCC2)ccc1[N+](=O)[O-]	none
COc1ccc(NC(=O)CN2C3CCC2CC(O)(c2cccnc2)C3)cc1OC (stereo not drawn)	none
CCC(=NCCc1c[nH]c2ccccc12)c1c(O)n(C)c(=O)n(C)c1=O	m5-HT2A agonist 27 | MOR ag counter inactive | HTR2A ag conf inactive
Clc1ccc2sc(C3CCNCC3)nc2c1	m5-HT2A agonist 38 | MOR ag counter inactive | HTR2A ag conf 15
CCCCCSc1cc(OC)c(CCNC)cc1OC	m5-HT2A agonist 15 | MOR ag counter inactive | HTR2A ag conf inactive
O=C(O)C(Cl)(Cl)Cl	m5-HT2A agonist 23 | MOR ag counter inactive | HTR2A ag conf inactive
COc1cccc(CNCCc2c[nH]c3ccccc23)c1	m5-HT2A agonist 32 | MOR ag counter inactive | HTR2A ag conf 34
Cc1[nH]c2ccc(OC(F)(F)F)cc2c1CCNCc1cccc([N+](=O)[O-])c1	none
O=C1NC(=S)N(c2ccc(F)cc2)C(=O)/C1=C/c1ccccc1O	none
CN(C(=O)c1ccco1)C1(c2ccccc2Cl)CCCCC1=O (stereo not drawn)	none
O=[N+]([O-])c1c(Cl)c(Cl)c(Cl)c(Cl)c1Cl	none (no result: APJ agonist, APJ antag)
CN(CC=CCN(C)P(=S)(N1CC1)N1CC1)P(=S)(N1CC1)N1CC1	none (no result: APJ agonist, APJ antag)
COP(=O)(OC)C1(Nc2ccc(C)cc2)CCCCC1	m5-HT2A agonist 15 | MOR ag counter inactive | HTR2A ag conf inactive
CCCCCCCSc1cc(OC)c(CCNC)cc1OC	m5-HT2A agonist 46 | MOR ag counter inactive | HTR2A ag conf 17
Nc1cc(Cl)c2nonc2c1[N+](=O)[O-]	CXCR6 inh 46 (no result: APJ agonist, APJ antag) | CXCR6 confirm 58
CCOP(=O)(OCC)c1ccc(O)cc1	none
O=C(NCC1=C(c2cccc3ccccc23)C[C@@H]2CC[C@H]1N2Cc1ccco1)c1cccnc1	none (no result: APJ agonist, APJ antag, CCR6 antagonist)
COc1cccc(CNCCc2ccc(F)cc2)c1	none
Clc1ccc2[nH]c3c(c2c1)CCNC3	m5-HT2A agonist 16 | MOR ag counter inactive | HTR2A ag conf inactive
COc1cccc(CCNCc2c(F)cccc2F)c1	m5-HT2A agonist 21 | MOR ag counter inactive | HTR2A ag conf inactive
CC(Cc1ccccc1)NC(=O)/C=C/c1ccc(Cl)cc1 (stereo not drawn)	none
CC(C)N1CCOC(c2ccc(O)c(O)c2)C1 (stereo not drawn)	m5-HT2A agonist 35 (no result: APJ agonist, APJ antag, CCR6 antagonist) | MOR ag counter inactive | HTR2A ag conf 113
CN1CCN(c2ccc([N+](=O)[O-])c(N)c2)CC1	none
O=C(NCNC(=O)NC1C(=O)NC(=O)N1CO)NC1C(=O)NC(=O)N1CO (stereo not drawn)	m5-HT2A agonist 17 | MOR ag counter inactive | HTR2A ag conf inactive
CCCCn1c(N)c(C(=O)OCC2CCCO2)c2nc3ccccc3nc21 (stereo not drawn)	none
COP(=O)(OC)C(NC(=O)/C=C/c1ccccc1)C(Cl)(Cl)Cl (stereo not drawn)	m5-HT2A agonist 19 | MOR ag counter inactive | HTR2A ag conf inactive
CCC(=NCCc1c[nH]c2ccccc12)c1c(O)n(-c2ccc(C)cc2)c(=O)[nH]c1=O	none
CC(C)COP(=O)(OCC(C)C)C(O)c1cccnc1 (stereo not drawn)	none
O=c1[nH]c(=S)n(Cc2ccc(F)cc2)c(O)c1/C=N/N1CCCCC1	none
CC(C)N1CCN(c2ccc(O)cc2)CC1	none (no result: APJ agonist, APJ antag)
Oc1ccc(C2=CCNCC2)cc1O	m5-HT2A agonist 36 | MOR ag counter inactive | HTR2A ag conf 117
Fc1ccccc1CNCCc1c[nH]c2ccccc12	m5-HT2A agonist 19 | MOR ag counter inactive | HTR2A ag conf 24
O=C1c2ccccc2-n2nnc(-c3ccccc3)c2C2c3cc(Br)ccc3CCN12 (stereo not drawn)	m5-HT2A agonist 16 (no result: APJ agonist, APJ antag, CCR6 antagonist) | MOR ag counter inactive | HTR2A ag conf inactive
Clc1ccc(N2CCNCC2)nn1	m5-HT2A agonist 15 | MOR ag counter inactive | HTR2A ag conf inactive
C=C(C)[C@@H]1C2C(=O)O[C@H]1[C@H]1OC(=O)[C@@]34OC3C[C@]2(O)[C@@]14C (stereo partly drawn)	none
O=[N+]([O-])c1ccc2nc(N3CCNCC3)ccc2c1	none (no result: m5-HT2A agonist, CXCR6 inh, EBI2 block)
O=[N+]([O-])c1ccc(N2CCNCC2)cc1Sc1ccccn1	m5-HT2A agonist 25 | MOR ag counter inactive | HTR2A ag conf inactive
C[C@@H]1C[C@H]2OC(=O)C3(CO3)[C@H]2[C@H](O)[C@]2(C)C(=O)C3OC3[C@@H]12 (stereo partly drawn)	none (no result: m5-HT2A agonist, CXCR6 inh, CCR6 antagonist, EBI2 block)
CC12Cc3cn[nH]c3C=C1CCC1C2CCC2(C)C1CCC2(C)O (stereo not drawn)	none (no result: APJ agonist, APJ antag)
Cc1ccccc1CN1Cc2cnnn2-c2ccccc2C1C#N (stereo not drawn)	none (no result: APJ agonist, APJ antag)
O=C(NN=Cc1ccc(N(CCCl)CCCl)cc1)c1cc(=O)[nH]c(=O)[nH]1	m5-HT2A agonist 18 (no result: APJ agonist, APJ antag) | MOR ag counter inactive | HTR2A ag conf inactive
COc1c2c(cc3c1OCO3)CCN(C)C2	m5-HT2A agonist 18 | MOR ag counter inactive | HTR2A ag conf 53
CCOc1cccc(CNCCc2c(C)[nH]c3ccc(OC(F)(F)F)cc23)c1O	m5-HT2A agonist 27 | MOR ag counter 1.2 | HTR2A ag conf 22
O=C(O)[C@H]1NC[C@H]2C[C@H]21	none
CCCCn1c(N)c(C(=O)OCCOC)c2nc3ccccc3nc21	none
